Test results from paper PMC10339699 (Clinical and Translational Science, 2023).
≈ marks a conversion by molar mass, not a printed value. Where two headings read alike, the source gives them in different places.

Columns and labels:
Safety and tolerability = assay type: in vivo, human
[1] = Part 1: plasma PK of rilzabrutinib after single oral 400 mg tablet; assay type: in vivo, human
BTK = conditions: within 4 h of dosing, multiple dosing; cited from earlier work
[2] = assay type: in vivo, human
[3] = Part 1: plasma PK of [14C]‐rilzabrutinib after i.v. microtracer dose; assay type: in vivo; conditions: male, human, iv, 100 ug
[4] = previous bioavailability study; ref PRN1008‐006, unpublished data; cited from earlier work
pH‐dependent solubility = assay type: physicochemical
gut flora = test: Gut flora metabolism in vitro; assay type: in vitro ADME; conditions: in vitro studies (unpublished data)
[5] = assay type: in vivo, human; remark: listed apart in the source
[6] = Part 1: absolute oral bioavailability; assay type: in vivo; conditions: male, human, plasma, 400 mg
How it was run: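 Healthy subjects (n = 8) fasted overnight 10 h, then took a 400 mg oral tablet with 240 mL water. At 120 min, ~100 μg [14C]-labelled microtracer (~1 μCi) was given as an ~2-min i.v. push. K2 EDTA plasma was analysed by acetonitrile precipitation and LC-MS/MS (0.100–100 ng/mL). Noncompartmental AUC used linear-up/log-down. F was the GLSM oral/i.v. ratio with 90% CI, from a model with formulation fixed and subject random.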

[7] = Part 2: total radioactivity PK in plasma and whole blood; assay type: in vivo, human; conditions: part 2, plasma total radioactivity
[8] = Part 2: urinary excretion of unchanged rilzabrutinib; assay type: in vivo, human
[9] = male, human, plasma, po, 400 mg
[10] = part 1, oral 400 mg tablet (test), mixed‐effect model
[11] = part 1, single oral 400 mg tablet, dose normalized, geometric mean (CV)
[12] = bile collection subjects, through the last collection interval
[13] = non‐bile collection subjects, through the last collection interval

CC(C)(/C=C(\C#N)C(=O)N1CCC[C@@H](n2nc(-c3ccc(Oc4ccccc4)cc3F)c3c(N)ncnc32)C1)N1CCN(C2COC2)CC1 [rilzabrutinib]
Clinical laboratory evaluations, vital signs, 12‐lead electrocardiogram, physical examinations (Safety and tolerability; both parts of the study): no clinically significant findings | Tolerability (Safety and tolerability; both parts of the study, healthy male subjects): well‐tolerated | Deaths, serious adverse events, or TEAEs leading to discontinuation (Safety and tolerability; either part of the study): No deaths, serious adverse events, or treatment emergent adverse events (TEAEs) leading to discontinuation | Severity of TEAEs (Safety and tolerability; entire study, except for one moderate TEAE (viral infection) not treatment related): mild | Total number of TEAEs (Safety and tolerability; part 1): three | Total number of TEAEs (Safety and tolerability; part 2): 13 | Subjects who reported TEAEs (Safety and tolerability; part 2, six of 10 subjects): 60% | Delay in T max for tablet formulation as compared to liquid formulation ([1]; 400 mg tablet (part 1) versus 300 mg solution (part 2)): 1 h | AUC(0-inf) [1, 9]: 336 ng·h/mL | AUC(0-t) [1, 9]: 334 ng·h/mL | Cmax [1, 9]: 108 ng/mL | Tmax [1, 9]: 2.03 h | DN AUC0–inf, GLSM [1, 10]: 0.839 ng·h/mL/mg | DN AUC0–last, GLSM [1, 10]: 0.835 ng·h/mL/mg | DN AUC0–inf [1, 11]: 0.839 (62.2) [n = 8] h ng/mL/mg | DN AUC0–last [1, 11]: 0.835 (62.7) [n = 8] h ng/mL/mg | BTK occupancy (BTK): greater than 90% | Administered radioactivity recovered in the first 192 h postdose ([2]; bile collection subjects): 87.1% | Administered radioactivity recovered in bile, average ([2]; bile collection subjects, 3-8 h postdose): 6.29% | Administered radioactivity recovered in feces, average [2, 12]: 72.7% | Administered radioactivity recovered in urine, average [2, 12]: 5.42% | Administered radioactivity recovered within the first 168 h of dosing ([2]; non‐bile collection subjects): 92.1% | Administered radioactivity recovered in feces, mean [2, 13]: 87.0% | Administered radioactivity recovered in urine, mean [2, 13]: 5.25% | Vd [3]: 149 L | clearance [3]: 968 mL/min | PK exposure after 300 mg oral solution and 400 mg tablet formulation [4]: comparable | solubility (pH‐dependent solubility): 40 µg/mL (≈ 60.1 µM) | solubility (pH‐dependent solubility; aqueous buffer): > 120000 µg/mL | Gut flora metabolism (gut flora): high gut flora metabolism | half-life ([5]; male, human, plasma, po, 300 mg): 2.45 h | CL/F ([5]; part 2, single oral 300 mg solution, geometric mean (CV)): 904 L/h | bioavailability [6]: < 5% | Circulating metabolite identified [7]: thiocyanate | CL renal ([8]; male, human, urine and plasma, po, 300 mg): 4.05 mL/min | f eu (percentage of dose excreted in urine as unchanged drug) ([8]; unchanged rilzabrutinib in urine, 0–312 h, 300 mg oral, geometric mean (CV)): 3.02%
